# Results from different studies.
# Read-out: cell growth or viability
SMILES,cell line,technique,tested at,time,measurement,result
O=C(NCc1ccc(O)cc1)c1cn(Cc2ccc(F)cc2)c2ccc(Oc3ccccc3)cc2c1=O,MCF7,MTT,,24 h,IC50,> 500 µM
CC[C@H](C)[C@H](NC(=O)[C@H](CCCCN)NC(=O)[C@H](CCCCN)NC(=O)[C@H](CC(C)C)NC(=O)[C@H](CCCCN)NC(=O)[C@H](CCCCN)NC(=O)[C@H](Cc1ccccc1)NC(=O)[C@H](Cc1ccccc1)NC(=O)[C@H](CCCNC(=N)N)NC(=O)[C@H](CCCNC(=N)N)NC(=O)[C@@H](NC(=O)[C@H](CCCCN)NC(=O)[C@H](CCCNC(=N)N)NC(=O)[C@@H](NC(=O)[C@@H](N)Cc1ccc(O)cc1)[C@@H](C)CC)[C@@H](C)CC)C(=O)N[C@@H](CC(C)C)C(=O)N[C@@H](CCCCN)C(=O)N[C@@H](CCCCN)C(N)=O,SAOS-2,resazurin,,,IC50,> 20 µM
O=C1CCP(=S)(c2ccccc2)CC1,SW-620,MTT,,72 h,IC50,6.3 µM
CC(C)C[C@@H](NC(=O)[C@H](C)NC(=O)CNC(=O)[C@@H](NC=O)C(C)C)C(=O)N[C@@H](C)C(=O)N[C@@H](C(=O)N[C@H](C(=O)N[C@@H](C(=O)N[C@@H](Cc1c[nH]c2ccccc12)C(=O)N[C@H](CC(C)C)C(=O)N[C@@H](Cc1cccc2[nH]ccc12)C(=O)N[C@H](CC(C)C)C(=O)N[C@@H](Cc1c[nH]c2ccccc12)C(=O)N[C@H](CC(C)C)C(=O)N[C@@H](Cc1c[nH]c2ccccc12)C(=O)NCCO)C(C)C)C(C)C)C(C)C,MCF7,SRB,,48 h,GI50,0.0684 µM
O=C1CCP(c2ccccc2)CC1,SW-620,MTT,,72 h,IC50,73.7 µM
CC(C)C[C@@H](NC(=O)[C@H](C)NC(=O)CNC(=O)[C@@H](NC=O)C(C)C)C(=O)N[C@@H](C)C(=O)N[C@@H](C(=O)N[C@H](C(=O)N[C@@H](C(=O)N[C@@H](Cc1c[nH]c2ccccc12)C(=O)N[C@H](CC(C)C)C(=O)N[C@@H](Cc1ccc2[nH]ccc2c1)C(=O)N[C@H](CC(C)C)C(=O)N[C@@H](Cc1c[nH]c2ccccc12)C(=O)N[C@@H](C(=O)N[C@@H](Cc1c[nH]c2ccccc12)C(=O)NCCO)C(C)C)[C@H](C)O)C(C)C)C(C)C,MCF7,SRB,,48 h,GI50,0.878 µM
O=C(NCc1ccccc1)c1cn(Cc2ccc(C(F)(F)F)cc2)c2ccc(Oc3ccccc3)cc2c1=O,MCF7,MTT,,24 h,IC50,9.4 µM
N.N.[Cl][Pt][Cl],MCF7,MTT,,48 h,IC50,27.8 µM
CC(C)C[C@@H](NC(=O)[C@H](C)NC(=O)CNC(=O)[C@@H](NC=O)C(C)C)C(=O)N[C@@H](C)C(=O)N[C@@H](C(=O)N[C@H](C(=O)N[C@@H](C(=O)N[C@@H](Cc1c[nH]c2ccccc12)C(=O)N[C@H](CC(C)C)C(=O)N[C@@H](Cc1cccc2cc[nH]c12)C(=O)N[C@H](CC(C)C)C(=O)N[C@@H](Cc1c[nH]c2ccccc12)C(=O)N[C@H](CC(C)C)C(=O)N[C@@H](Cc1c[nH]c2ccccc12)C(=O)NCCO)C(C)C)C(C)C)C(C)C,MCF7,SRB,,48 h,GI50,0.0365 µM
O=C(Nc1ccc(Cl)cc1)Nc1cccc(-c2cn(Cc3ccc(Br)cc3)nn2)c1,MCF7,CCK-8,50 µM,72 h,viability,86.8%
